Experimental data pooled from the literature.
Lines come from different studies, so protocols differ.
Target: Serine/threonine-protein kinase Nek6 (NEK6, Homo sapiens, UniProt Q9HC98)

| SMILES | test | conditions | remaining binding |
| --- | --- | --- | --- |
| c1cnn2ncc(-c3ccnc(N4CCC45COC5)n3)c2c1 | binding | 1 µM | 94% |
| COc1cnc(Nc2cccc(S(N)(=O)=O)c2)nc1N1CCN(c2ccccc2)CC1 | binding, competition with immobilised ligand | 1 µM | 100% |
| O=C(c1ccc(Nc2ncc(Cl)c(-c3ccc(Cl)s3)n2)cc1)N1CCC(N2CCCC2)CC1 | binding, competition with immobilised ligand | 1 µM | 9.9% |
| O=C(N[C@H]1CCCCC/C=C\C2C[C@@]2(C(=O)O)NC(=O)[C@@H]2C[C@@H](Oc3ccncc3)CN2C1=O)OC1CCCC1 (stereo partly shown) | binding, competition with immobilised ligand | 1 µM | 87% |
| N[C@@H]1CCN(c2nccc(-c3cnn4ncccc34)n2)C1 | binding | 1 µM | 100% |
| O=C(NCC1CCOCC1)c1n[nH]cc1NC(=O)c1c(F)cccc1F | binding, competition with immobilised ligand | 1 µM | 90% |
| COc1ncc2cc3ccccc3nc2c1C#N | cell-free assay, competition with immobilised ligand | 5 µM | 100% |
| CC1=C(C#N)[C@@H](c2ccc3[nH]nc(C)c3c2)C(C#N)=C(c2ccc(Cl)cc2)N1 | cell-free assay, competition with immobilised ligand | 1 µM | 100% |
| O=C(c1ccc(Nc2nccc(-c3cc4ccccc4s3)n2)cc1)N1CCC(N2CCCC2)CC1 | binding, competition with immobilised ligand | 1 µM | 87% |
| FC(F)(F)Oc1cccc(-c2cnc3ccc(-c4ccncc4)nn23)c1 | cell-free assay, competition with immobilised ligand | 5 µM | 85% |
| CCC(=O)N[C@H]1CC[C@@H](C(=O)N(C)c2ccc(-c3nc4ccccc4o3)cc2)C1 | cell-free assay, competition with immobilised ligand | 1 µM | 85% |
| COc1ccnn2ncc(-c3ccnc(N(C)C)n3)c12 | binding | 1 µM | 100% |
| C[C@H](c1cccc(C#N)c1)n1cc(Cl)cc(C(N)=O)c1=N | cell-free assay, competition with immobilised ligand | 1 µM | 94% |
| c1cncc(-c2cccc(Nc3nccc(NC4CCCCC4)n3)c2)c1 | binding, competition with immobilised ligand | 10 µM | 71% |
| CN(C)c1ncc(F)c(-c2cnn3ncccc23)n1 | binding | 1 µM | 99% |
| CSc1cccnc1N1CCN(Cc2nc3ccccc3[nH]2)CC1 | cell-free assay, competition with immobilised ligand | 1 µM | 98% |
| CN(c1nccc(-c2cnn3ncccc23)n1)C1CC1 | binding | 1 µM | 100% |
| CNC(=O)[C@@H]1CC[C@@H](n2c(-c3ccc4cnccc4c3)nc3ccc(C(=O)NCc4cccc(C(N)=O)c4)cc32)C1 | binding, competition with immobilised ligand | 1 µM | 97% |
| CCCOc1ccc([C@@H]2[C@@H](C(=O)O)[C@H](c3ccc4c(c3)OCO4)CN2CC(=O)Nc2c(CC)cccc2CC)cc1 | cell-free assay, competition with immobilised ligand | 1 µM | 92% |
| C[C@@H]1CCN(c2nccc(-c3cnn4ncccc34)n2)C1 | binding | 1 µM | 100% |
| CS(=O)(=O)N1CCCC(NC(=O)[C@H](CCC2CCCCC2)NC(=O)c2ccc(CNC(=O)c3cnc4ccccn34)cc2)C1 (stereo partly shown) | cell-free assay, competition with immobilised ligand | 0.1 µM | 100% |
| O=C(c1ccc(Nc2ncc(Cl)c(-c3cc4ccccc4s3)n2)cc1)N1CCC(N2CCCC2)CC1 | binding, competition with immobilised ligand | 1 µM | 35% |
